In ChEMBL document CHEMBL4325821, “Novel cell-penetrating-amyloid peptide conjugates preferentially kill cancer cells” (Medchemcomm, 2018):
Activity calls are given as the source filed them. No cut-off for these calls is given here. Starred links: 1 amine or outer side, 2 acyl side, 3 side chain; linkers in the order of their positions; H or OH if unused. Residues, ends and D or L forms follow the SMILES beside them. *: point of attachment. Piperazinyl(4-RhodamineB) = CCN(CC)c1ccc2c(-c3ccccc3C(=O)N3CCN(*)CC3)c3ccc(=[N+](CC)CC)cc-3oc2c1; Suc = O=C(CCC(=O)[*:2])[*:1]

Assays:
[1] = Drug localization in cytosol of human HeLa cells assessed as punctate formation after 3 hrs by DAPI staining based fluorescence microscopic analysis; format: ADME, subcellular
In short: (§1)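 Rhodamine-labelled peptide (3.5 μM) was given for 3 h at 37 °C. Cells were washed with DMEM and PBS, fixed in 4% PFA for 20 min, nuclei stained with DAPI, and imaged by epifluorescence with 40× air or 60× oil objectives.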

[2] = Drug localization in cytosol of HEK293 cells assessed as punctate formation after 3 hrs by DAPI staining based fluorescence microscopic analysis; format: ADME, subcellular; conditions: human; in short: as §1
[3] = Drug localization in nucleus of human HeLa cells assessed as punctate formation after 3 hrs by DAPI staining based fluorescence microscopic analysis; format: ADME, subcellular; in short: as §1
[4] = Drug uptake in mouse HT22 cells at 3.5 uM after 6 to 24 hrs by DAPI staining based fluorescence microscopic analysis; format: ADME, cell-based; conditions: ht-22, 3.5 µM
In short: (§2)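 HT-22 cells were incubated with 3.5 μM rhodamine-labelled peptide for 30 min, 3 h, 6 h and 24 h at 37 °C, then fixed in 4% PFA with DAPI nuclear stain. Per-cell fluorescence was taken as integrated density after background correction.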

[5] = Drug uptake in mouse HT22 cells at 3.5 uM up to 3 hrs by DAPI staining based fluorescence microscopic analysis; format: ADME, cell-based; conditions: ht-22, 3 h; in short: as §2
[6] = Drug localization in cytosol of mouse HT22 cells assessed as punctate formation after 3 hrs by DAPI staining based fluorescence microscopic analysis; format: ADME, subcellular, HT-22; in short: as §1
[7] = Drug localization in nucleus of mouse HT22 cells assessed as punctate formation after 3 hrs by DAPI staining based fluorescence microscopic analysis; format: ADME, subcellular; conditions: ht-22, 3 h; in short: as §1
[8] = Drug localization in late endosomes/lysosomes of mouse Rh-Dextran-labelled HT22 cells at 7.5 uM after 2.5 hrs using fluorescent-labelled peptide by confocal microscopic analysis; format: ADME, subcellular, Late endosome/lysosome; conditions: ht-22, 2.5 h
[9] = Drug localization in nucleus of HEK293 cells assessed as punctate formation after 3 hrs by DAPI staining based fluorescence microscopic analysis; format: ADME, subcellular; conditions: human, hek293, 3 h; in short: as §1
HeLa = assay: Cytotoxicity against human HeLa cells after 24 hrs by MTT assay; format: functional
In short: (§3)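 Cells grown at 37 °C with 5% CO2 and treated at about 50–70% confluence in serum-free medium for 24 h. Viability read by MTT and expressed as a percentage of untreated cells. Run in triplicate in at least three independent trials, reported as mean ± standard deviation.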

HT-22 [10] = assay: Induction of cell death in mouse HT22 cells at 7.5 uM after 3 hrs by thioflavin S/DAPI/propidium iodide staining based fluorescence microscopic analysis; format: functional
In short: (§4)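 Cells were given vehicle or 7.5 μM peptide for 3 h and stained live with 20 μg mL−1 propidium iodide for 10 min. They were then PBS-washed, fixed in 4% PFA, stained with 0.005% ThS for 10 min, ethanol-washed, counterstained with DAPI and imaged by fluorescence microscopy.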

HT-22 [11] = assay: Cytotoxicity against mouse HT22 cells after 24 hrs in presence of lysosomal protease inhibitor bafilomycin A1 by MTT assay; format: functional, cell-based
HT-22 [12] = assay: Aggregation property of the compound in mouse HT22 cells assessed as intracellular amyloid formation by thioflavin S/DAPI staining based fluorescence microscopic analysis; format: ADME, cell-based
In short: (§5)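 Cells treated with vehicle or 15 μM peptide for 1 h, fixed in 4% PFA for 20 min, stained with 0.005% (w/v) ThS in water for 10 min, washed three times with absolute ethanol, counterstained with DAPI, and imaged by epifluorescence microscopy.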

MCF-10A = assay: Cytotoxicity against human MCF10A cells after 24 hrs by MTT assay; format: cell-based
In short: (§6)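 Per well of a 48-well plate, 1.5 × 10^4 cells were seeded in medium with 10% FBS and grown for at least 24 h, then treated at about 50–60% confluence for 24 h. MTT was added for the final 3 h at 37 °C in the dark. Formazan was dissolved in DMSO and read at 595 nm, as % of untreated cells. Triplicate wells, at least three independent trials.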

HT-22 [13] = assay: Cytotoxicity against mouse HT22 cells after 24 hrs in presence of lysosomal protease inhibitor leupeptin by MTT assay; format: functional, cell-based
HT-22 [14] = assay: Cytotoxicity against mouse HT22 cells after 24 hrs in presence of lysosomal protease inhibitor ammonium chloride by MTT assay; format: functional, cell-based
MDA-MB-231 = assay: Cytotoxicity against human MDA-MB-231 cells after 24 hrs by MTT assay; format: functional; conditions: for EC50: MDA-MB-231, 24 h, read-out: ED50 (the source's name); in short: as §6
HT-22 [15] = assay: Aggregation property of the compound in mouse HT22 cells assessed as intracellular amyloid formation at 15 uM after 1 hr by thioflavin S/DAPI staining based fluorescence microscopic analysis; format: ADME, cell-based; conditions: ht-22, 1 h; in short: as §5
HT-22 [16] = assay: Induction of endosomal/lysosomal membrane permeabilization in mouse HT22 cells at 15 uM measured after 1 hr by acridine orange dye based fluorescence microscopic analysis; format: functional
HT-22 [17] = assay: Induction of cell death in mouse HT22 cells by thioflavin S/DAPI/propidium iodide staining based fluorescence microscopic analysis; format: functional; in short: as §4
HEK293 = assay: Cytotoxicity against HEK293 cells after 24 hrs by MTT assay; format: cell-based; conditions: human, hek293, 24 h; in short: as §3
[18] = Drug localization in cytosol of mouse Rh-Dextran-labelled HT22 cells at 7.5 uM after 2.5 hrs using fluorescent-labelled peptide by confocal microscopic analysis; format: ADME, subcellular, HT-22

Row | Molecule | Activity (HeLa) | Activity (HT-22 [11]) | Activity (MCF-10A) | Activity (HT-22 [13]) | Activity (HT-22 [14]) | EC50 (MDA-MB-231) | Activity (HT-22 [15]) | also measured
1 | CC[C@H](C)[C@H](NC(=O)[C@H](CCC(N)=O)NC(=O)[C@@H](NC(=O)CCC(=O)N1CCN(C(=O)c2ccccc2-c2c3ccc(=[N+](CC)CC)cc-3oc3cc(N(CC)CC)ccc23)CC1)C(C)C)C(=O)N[C@H](C(=O)N[C@@H](Cc1ccc(O)cc1)C(=O)N[C@@H](CCCCN)C(=O)N[C@@H](CCCNC(=N)N)C(=O)N[C@@H](CCCNC(=N)N)C(=O)N[C@@H](CCCNC(=N)N)C(=O)N[C@@H](CCCNC(=N)N)C(=O)N[C@@H](CCCNC(=N)N)C(=O)N[C@@H](CCCNC(=N)N)C(=O)N[C@@H](CCCNC(=N)N)C(=O)N[C@@H](CCCNC(=N)N)C(=O)N[C@@H](CCCNC(=N)N)C(N)=O)C(C)C.[Cl-] ({Piperazinyl(4-RhodamineB)-Suc}-VQIVYKRRRRRRRRR-NH2) |  |  |  |  |  |  |  | Drug uptake [1]: Active; Drug uptake [2]: Active; Drug uptake [3]: Active; Drug uptake [4]: Not Active; Drug uptake [5]: Active; Drug uptake [6]: Active; Drug uptake [7]: Active; Drug uptake [8]: Active; Drug uptake [9]: Active
2 | Ac-LAVLFL-NH2 | Active |  |  |  |  |  |  | 
3 | Ac-LAVLFLRRRRRRRRR-NH2 |  | Active | Non-Toxic | Active | Active | 20 µM |  | Activity (HT-22 [10]): Active; Activity (HT-22 [12]): Active; EC50 (HeLa; read-out: ED50 (the source's name)): 3 µM
4 | Ac-VQIVKKRRRRRRRRR-NH2 | Active |  |  |  |  |  | Not Active | 
5 | Ac-VQIVYK-NH2 | Active |  | Non-Toxic |  |  |  | Not Active | Activity (MDA-MB-231): inactive
6 | Ac-VQIVYKRRRRRRRRR-NH2 | Active | inactive | Non-Toxic | inactive | inactive | 5 µM | Active | Activity (HT-22 [16]): Active; Activity (HT-22 [17]): Active; Activity (HEK293): Non-Toxic; Drug uptake [18]: Active
